Compounds with a hit are over-represented: about 2.5% of the library has one in this group of screens.
SENP6 inh: inhibitors of human SENP6 protease; hit rate 1.8% among 330,000; Recombinant SENP6 catalytic domain, aminoluciferin luminescence; AID 2599; inhibition, % at 10 µM; Q9GZR1;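 active means inhibition above about 50% at the single tested dose, limit read from the data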;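 further: plate controls were DMSO wells with enzyme for no effect and DMSO wells lacking enzyme for full effect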
SENP7 block: blocks the human protease SENP7 | Q9BQF6 | recombinant SENP7, Z-RLRGG-aminoluciferin luminescence, 40 min | hit rate 1.5% among 330,000 | AID 434973 | inhibition, % at 5 µM;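 active means inhibition above about 50% at the single test dose, limit read from the data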;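 further: plate controls were DMSO with enzyme for no effect and no enzyme buffer wells for full effect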
SENP1 inh: inhibitors of human SENP1 SUMO protease catalytic domain; Q9P0U3; hit rate 0.21% among 360,000; recombinant SENP1 catalytic domain, CyPet-SUMO1-YPet FRET cleavage; inhibition, % at 10 µM;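 active means inhibition at least 30% at 10 µM, raw YFP signal under a set limit, fluorescence ratio 0.5 to 1.5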;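 further: 0% = enzyme with DMSO and 100% = no enzyme wells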
Target sequence (Q9P0U3 419-644 limits assumed): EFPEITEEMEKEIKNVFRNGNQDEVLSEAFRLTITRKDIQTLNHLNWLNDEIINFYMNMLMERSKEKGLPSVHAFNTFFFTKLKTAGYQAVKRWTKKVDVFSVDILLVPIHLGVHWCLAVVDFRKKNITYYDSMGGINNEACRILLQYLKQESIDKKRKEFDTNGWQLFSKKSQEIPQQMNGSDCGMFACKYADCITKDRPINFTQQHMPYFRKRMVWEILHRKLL
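Material: hSENP1 catalytic domain, recombinant; medium: Tris pH 8 with BME, BSA, NP40 and catalase; compound: single concentration of 10 µM compound, 0.5% DMSO final; technique: FRET read of cyan and yellow fluorescence; timing: 50 min enzyme reaction, room temperature, light-protected; reagent: SFCypet-SUMO1-SFYpet substrate at 25 nM; control set: no-enzyme low, enzyme-DMSO high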
SENP8 block-1: blocks human SENP8 cleavage of Nedd8 substrate. Q96LD8. recombinant SENP8, Nedd8 substrate fluorescence. inhibition, % at 20 µM. hit rate 0.64% among 360,000; in the data active means inhibition mostly above about 40%, no sharp cut-off; inactive means mostly below about 27%
Target sequence (Q96LD8 whole entry, looked up): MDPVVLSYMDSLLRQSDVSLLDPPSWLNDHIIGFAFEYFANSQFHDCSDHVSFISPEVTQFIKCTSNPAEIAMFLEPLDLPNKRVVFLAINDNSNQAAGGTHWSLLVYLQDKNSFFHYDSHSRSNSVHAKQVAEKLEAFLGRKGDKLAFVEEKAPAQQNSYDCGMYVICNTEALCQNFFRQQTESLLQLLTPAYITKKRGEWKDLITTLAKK
SENP8 block-2: SENP8 protease inhibition. inhibition, % at 10 µM. Q96LD8. hit rate 1.2% among 330,000. purified SENP8, Z-RLRGG-aminoluciferin cleavage, luminescence; in the data active means inhibition above about 50%
SENP8 conf: human SENP8 inhibition, confirmed. AID 488912. inhibition, % at 12.5 µM. shares compounds with SENP7 block. hit rate 40% among 6,200. Recombinant SENP8, Z-RLRGG-aminoluciferin luminescence, 60 min;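 active means mean inhibition across replicates above about 50%, limit read from the data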
SENP6 conf: confirmation of human SENP6 protease inhibitors | inhibition, % at 12.5 µM | recombinant SENP6, Z-RLRGG-aminoluciferin luminescence | hit rate 58% among 6,200 | shares compounds with SENP7 block | AID 488915
SENP7 conf: human SENP7 inhibition, confirmed; recombinant SENP7, Z-RLRGG-aminoluciferin luminescence, 40 min; inhibition, % at 12.5 µM; hit rate 69% among 6,200; shares compounds with SENP7 block
Casp3 select: inhibits human caspase-3 in SENP selectivity test; shares compounds with SENP7 block; purified caspase-3, Z-DEVD-aminoluciferin luminescence, 60 min; inhibition, % at 12.5 µM; hit rate 60% among 6,200; AID 488918;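 active means mean inhibition above about 50%, limit read from the data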;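 further: plate controls were enzyme with DMSO for no effect and wells without caspase-3 for full effect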
Target sequence (P42574 28-227 limits assumed): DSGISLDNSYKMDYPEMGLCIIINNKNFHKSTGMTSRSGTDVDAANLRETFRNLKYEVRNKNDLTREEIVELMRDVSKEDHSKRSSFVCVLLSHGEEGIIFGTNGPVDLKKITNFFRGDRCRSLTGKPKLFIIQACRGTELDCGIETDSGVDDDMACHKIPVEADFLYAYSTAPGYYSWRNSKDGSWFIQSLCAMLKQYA
Luc interf: interferes with luciferase luminescence in SENP counter-screen; inhibition, % at 12.5 µM; Pre-incubated SENP8/Z-RLRGG-aminoluciferin, luciferase luminescence interference; AID 488919; hit rate 39% among 6,200; shares compounds with SENP7 block;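 active means mean inhibition above about 50% when retested at one dose, limit read from the data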;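 further: plate controls were DMSO wells with completed reaction for no effect and substrate without enzyme for full effect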
Active calls of the source: *; x = no result shown.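 How the source made its calls, unless noted: active means mean inhibition above about 50% in the one-dose retest (limit read from the data); inactive means the rest.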

SMILES	SENP6 inh	SENP7 block	SENP1 inh	SENP8 block-1	SENP8 block-2	SENP8 conf	SENP6 conf	SENP7 conf	Casp3 select	Luc interf
Cc1nc(SCCC(=O)O)c2cc(-c3ccccc3)sc2n1	72*	60*	0	-83	71*	46	76*	14	82*	48
CCCCc1ccc(NC(=O)c2cnccn2)cc1	85*	92*	1	19	85*	92*	95*	101*	86*	58*
Nc1c(Br)cc2oc(-c3ccccc3)nc2c1Br	17	16	-2	-75	-11	x	x	x	x	x
CC(=C/c1ccco1)/C=N/N1CCN(c2ccccc2)CC1	97*	95*	-2	13	92*	3	54*	34	68*	16
C[C@H](CO)N1C[C@H](C)[C@@H](CN(C)S(=O)(=O)c2ccccc2)Oc2c(NC(=O)Nc3ccc4c(c3)OCO4)cccc2C1=O	19	9	0	-8	-7	x	x	x	x	x
CC1=NN(c2ccccc2C(=O)O)C(=O)C1N=Nc1ccccc1 (stereo not given)	-1	-1	5	28	-4	x	x	x	x	x
CC1=CC(=C2C(=O)c3ccccc3C2=O)C=C(C)O1	19	34	-8	11	10	x	x	x	x	x
C[C@]12CC[C@@H]3c4ccc(O)cc4CC[C@H]3[C@@H]1CC[C@@H]2O	1	-6	0	5	-1	x	x	x	x	x
COc1ccc(C(=O)Cn2c(C)nc([N+](=O)[O-])c2Br)cc1	-12	6	3	6	0	x	x	x	x	x
C(=C\c1nc(-c2ccccc2)no1)/c1ccccc1	84*	85*	2	3	75*	75*	82*	94*	65*	59*
O=C(Nc1ccc(O)cc1)C1CCCO1 (stereo not given)	-4	60*	0	5	-3	6	10	9	4	3
Cc1cc(C)nc(NC(=O)/C=C/c2cccs2)c1	34	54*	-1	-6	28	28	28	72*	55*	55*
Cc1ccc(-c2cc(-c3ccc(F)cc3)n[nH]2)c(O)c1	83*	76*	-1	2	79*	86*	86*	95*	43	76*
O=C(Nc1cccc2nsnc12)c1ccc2c(c1)OCCO2	77*	-20	-25	-273	66*	11	83*	98*	88*	27
COC(=O)c1ccc(NC(=O)C2CCCN2S(=O)(=O)c2ccc(C)cc2)cc1 (stereo not given)	19	1	0	-4	-10	x	x	x	x	x
c1ccc(-c2ccc3sccc3n2)cc1	83*	85*	2	16	75*	36	78*	94*	79*	57*
C(=C\c1ccccc1)/C=N/N1CCN(Cc2ccccc2)CC1	-22	-1	1	22	-4	x	x	x	x	x
Clc1ccc(-c2nc(-c3ccccn3)no2)cc1Cl	92*	98*	2	11	96*	91*	94*	98*	93*	76*
CN(C)C1=NCCN1CC1CCCCC1	-3	-6	-2	6	-1	x	x	x	x	x
COC(=O)c1c(N)n(CCCN2CCOCC2)c2nc3ccccc3nc12	7	7	-60	-322	2	x	x	x	x	x
COc1ccc(C(=O)Nc2nc3ccccc3s2)c(OC)c1	97*	101*	-1	-171	98*	88*	100*	103*	98*	33
COc1ccccc1/C=C1\SC(=S)N(CCC(=O)Nc2ccc(C(=O)O)c(O)c2)C1=O	72*	8	-8	20	64*	77*	76*	79*	15	81*
Nc1cc(Cl)nc(N/N=C/c2ccc([N+](=O)[O-])cc2)n1	-3	6	-2	13	0	x	x	x	x	x
CC(C)C[C@H]1CN(CCCC[C@H]2CNC(=O)C(=O)N2CCc2ccc(O)cc2)C(=O)C(=O)N1CCC1CCCCC1	x	x	-2	18	x	x	x	x	x	x
COCCCNC(=O)c1ccccc1Oc1ccccc1	-1	0	1	13	3	x	x	x	x	x
SMILES	SENP6 inh	SENP7 block	SENP1 inh	SENP8 block-1	SENP8 block-2	SENP8 conf	SENP6 conf	SENP7 conf	Casp3 select	Luc interf
CC(C)(C)c1cc[n+](C2=C([O-])c3ccccc3C(=O)/C2=N\S(=O)(=O)c2ccccc2)cc1	66*	15	3	48*	42	41	72*	43	7	1
COc1cc(C(C(=O)NCc2ccccc2)N(C(=O)c2snc(C(N)=O)c2N)C2CCCC2)cc(OC)c1OC (stereo not given)	13	4	-10	-234	1	x	x	x	x	x
CCOc1cc(N2CCOCC2)c(OCC)cc1NC(=O)CN1CCCC1	-14	4	2	21	-3	x	x	x	x	x
CC(=O)n1c(-c2ccccc2)c(-c2ccccc2)n(C)c1=O	5	-3	0	-256	4	x	x	x	x	x
COc1cc([N+](=O)[O-])ccc1NC(=O)CSc1n[nH]c(C(C)C)n1	3	2	2	6	-3	x	x	x	x	x
c1ccc(-c2ccc3cnccc3n2)cc1	x	x	2	-1	x	x	x	x	x	x
O=C(N/C(=C\c1ccccc1)C(=O)N1CCOCC1)c1ccccc1Cl	5	3	-2	0	1	x	x	x	x	x
CC(=O)Nc1ccc(S(=O)(=O)Nc2nccc(C)n2)cc1	-1	-10	-2	5	-1	x	x	x	x	x
COc1cc(NC(=O)c2ccc3nsnc3c2)cc(OC)c1OC	-9	-2	1	18	-3	x	x	x	x	x
COc1cc(OC)c(C(=O)O/N=C(\N)c2cccc(C)c2)cc1OC	-10	1	5	-12	1	x	x	x	x	x
Cc1cc(/C(N)=N/OC(=O)c2ccccc2Cl)no1	81*	88*	1	22	77*	85*	84*	97*	93*	86*
Oc1[nH]c2ccccc2c1N=Nc1ccccc1	88*	80*	-22	50*	73*	40	73*	94*	62*	7
COc1ccc2c(c1)CCc1sc(NC(=O)c3ccc(C)cc3)nc1-2	-24	-1	1	-73	-6	x	x	x	x	x
COc1cccc2sc(Nc3nnc(-c4ccccc4Cl)o3)nc12	22	0	-51	-410	18	x	x	x	x	x
CCCSc1ccc(C(=O)Nc2ccc(F)cc2F)cn1	52*	68*	3	14	36	1	-1	19	22	-7
Cc1cccc(C)c1OCC(=O)Nc1cccc(C(=O)O)c1	69*	53*	3	12	43	65*	64*	88*	31	74*
COc1cccc(C(=O)Nc2ccc(C(F)(F)F)n(C)c2=O)c1	45	80*	0	-22	65*	9	50	82*	70*	21

Screens deposited in PubChem by Sanford-Burnham Center for Chemical Genomics.
